In ChEMBL document CHEMBL3352663, “Inhibition of group IVA cytosolic phospholipase A2 by thiazolyl ketones in vitro, ex vivo, and in vivo” (J Med Chem, 2014) one finds inhibition, XI50 (mole fraction) and IC50 data, which are given here for nine compounds.

Structures are written as SMILES. pIC50: −log10 of the molar value. Activity calls are given as the source filed them. The rule behind the calls is not given here.

Assay [1] relates to Mus musculus. The assay is described as follows: Reduction in PGE2 level in DBA/1 mouse plasma at 0.3 mg/kg, ip by EIA analysis relative to control. It is filed as functional, organism-based. Details: dose 0.3 mg/kg. Summed up:
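Plasma came from collagen-induced arthritic DBA/1 mice at termination, about 5 h after the last daily ip dose. Samples were diluted 1:1000-1:6000 in EIA buffer and incubated 18 h at 4 °C in a PGE2 EIA, read at OD550. Levels are expressed relative to DMSO-vehicle arthritic mice; n=10-11 per group, ±SD.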

The subject of assay [2] is Mus musculus. Briefly: Antiinflammatory activity in DBA/1 mouse […] model assessed as reduction in articular cavity at 7.5 mg/kg, ip treatment started on day 21 after second […] measured on day 32. It is filed as functional, organism-based. Details: dose 7.5 mg/kg. In a few lines:
(§1)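 Prophylactic collagen-induced arthritis in male DBA/1 mice. Bovine type II collagen (2 mg/mL) was emulsified 1:1 in Freund's complete adjuvant and 0.1 mL injected at the tail base on day 0, with a booster on day 21. Daily ip dosing in DMSO at 2 mL/Kg began 1 h before the booster. Arthritis index was scored through day 41. Histology groups were killed at day 32 after […] of dosing; hind paws were scored blind (0-5) for infiltration, hyperplasia and damage.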

Assay [3] deals with Mus musculus. Briefly: Antiinflammatory activity in DBA/1 mouse […] model assessed as reduction in peripheral tissue inflammatory cell infiltration at 7.5 mg/kg, ip treatment started on day 21 after […] measured on day 32. It is filed as functional, organism-based. Further details: dose 7.5 mg/kg. In a few lines:
as §1

Assay [4] concerns Mus musculus. The assay is described as follows: Antiinflammatory activity in DBA/1 mouse […] assessed as reduction in capillary and synovial hyperplasia at 7.5 mg/kg, ip treatment started on day 21 after […] measured on day 32. The format is functional, organism-based. Further details: dose 7.5 mg/kg. Summed up: as §1
The target of assay [5] is T1, Cytosolic phospholipase A2 (Homo sapiens) (UniProt P47712).
T1 sequence (whole entry): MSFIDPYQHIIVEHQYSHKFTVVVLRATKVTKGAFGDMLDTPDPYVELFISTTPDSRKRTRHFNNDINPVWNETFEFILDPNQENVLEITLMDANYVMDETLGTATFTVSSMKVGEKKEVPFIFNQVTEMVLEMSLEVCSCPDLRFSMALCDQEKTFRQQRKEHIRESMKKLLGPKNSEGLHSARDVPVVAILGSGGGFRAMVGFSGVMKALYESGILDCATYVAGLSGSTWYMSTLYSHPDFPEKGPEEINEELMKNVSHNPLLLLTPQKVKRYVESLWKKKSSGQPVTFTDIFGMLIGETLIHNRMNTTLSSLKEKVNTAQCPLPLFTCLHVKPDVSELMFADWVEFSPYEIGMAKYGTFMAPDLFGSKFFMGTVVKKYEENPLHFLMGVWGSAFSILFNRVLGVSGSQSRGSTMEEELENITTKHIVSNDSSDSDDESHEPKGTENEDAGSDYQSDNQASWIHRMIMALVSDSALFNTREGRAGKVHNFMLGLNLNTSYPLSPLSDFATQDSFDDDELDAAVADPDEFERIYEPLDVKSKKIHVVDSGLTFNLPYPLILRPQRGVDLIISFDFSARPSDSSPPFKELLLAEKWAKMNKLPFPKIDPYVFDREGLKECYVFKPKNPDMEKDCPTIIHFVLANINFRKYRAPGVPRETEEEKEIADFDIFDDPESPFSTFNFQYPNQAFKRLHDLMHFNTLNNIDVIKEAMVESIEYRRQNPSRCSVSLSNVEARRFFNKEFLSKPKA
The assay is described as follows: Inhibition of human recombinant GIVA cPLA2 using 400 uM Triton X-100/97 uM PAPC/1.8 uM 14C-labeled PAPC/3uM PIP2 substrate mixedmicelles. In a few lines: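 Modified Dole assay of recombinant human GIVA cPLA2. Mixed micelles contained 400 µM Triton X-100, 97 µM PAPC, 1.8 µM 14C-PAPC and 3 µM PIP2 in 100 mM HEPES pH 7.5 with 90 µM CaCl2, 2 mM DTT and 0.1 mg/mL BSA. Percent inhibition was measured at 0.091 mole fraction inhibitor. XI(50) is the mole fraction giving 50% inhibition.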

In assay [6] the test system is SW982. Briefly: Inhibition of IL-1beta-induced arachidonic acid release in human SW982 cells using [3H]AA by liquid scintillation counting. It is filed as functional, cell-based. As to conditions: for pIC50: Homo sapiens, SW982, 4 h, read-out: IC50; for IC50: sw982. In a few lines: (§2)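 SW982 synovial sarcoma cells were serum-starved and labelled overnight with 3H-AA (0.4 µCi/mL) and 14C-OA (0.067 µCi/mL), then washed with PBS/fBSA. They were pretreated 1 h with inhibitor (10 µM single point, or 0-20 µM for IC50), then stimulated with IL-1β 10 ng/mL for 4 h. Released radioactivity was counted by scintillation relative to total incorporated label; DMSO served as vehicle; ≥3 independent experiments in triplicate.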

The target of assay [7] is T1, Cytosolic phospholipase A2 (Homo sapiens). Briefly: Inhibition of human recombinant GIVA cPLA2 using 400 uM Triton X-100/97 uM PAPC/1.8 uM 14C-labeled PAPC/3uM PIP2 substrate mixedmicelles at 0.091 mole fraction.
In assay [8] the test system is SW982. The assay is described as follows: Inhibition of IL-1beta-induced oleic acid release in human SW982 cells using [3H]OA at 10 uM by liquid scintillation counting. It is filed as functional. The note with it: SW982, 4 h.
Assay [9] is filed under the species Homo sapiens. Briefly: Inhibition of human recombinant GV sPLA2 using 400 uM Triton X-100/98.3 uM PAPC/1.7 uM 14C-labeled PAPC substrate mixedmicelles at 1 uM.
The target of assay [10] is T1, Cytosolic phospholipase A2 (Homo sapiens). The assay is described as follows: Inhibition of human recombinant GIVA cPLA2 at 1 uM in vitro vesicle assay. In a few lines:
(§3)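 Recombinant human GIVA cPLA2 was preincubated with 1% DMSO ± inhibitor (80 s at 37 °C, then 10 min at 25 °C). Sonicated vesicles of 1-palmitoyl-2-[14C]arachidonyl-PC (0.2 μM) were added and incubated 1 h at 37 °C. The reaction was stopped with chloroform/methanol. Single-point tests used 1 µM inhibitor; IC50 determinations used 0-3 µM.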

Assay [11] relates to SW982. Briefly: Inhibition of IL-1beta-induced arachidonic acid release in human SW982 cells using [3H]AA at 10 uM by liquid scintillation counting. The format is functional. As to conditions: for inhibition at 10 µM: SW982, 4 h. In a few lines: as §2
In assay [12] the target is T2, Cytosolic phospholipase A2 (Homo sapiens, UniProt P47712).
T2 sequence (P47712 whole entry): T1 sequence (whole entry)
The assay is described as follows: Inhibition of human recombinant GIVA cPLA2 in vitro vesicle assay. In a few lines: as §3

Assay [13] concerns SW982. Briefly: Inhibition of IL-1beta-induced oleic acid release in human SW982 cells using [3H]OA at 0 to 20 uM by liquid scintillation counting. The format is functional, cell-based.

For `CN(Cc1cnc2nc(N)nc(N)c2n1)c1ccc(C(=O)N[C@@H](CCC(=O)O)C(=O)O)cc1`, the inhibition entry in assay [1] is “Active”. For the same compound, the inhibition result in assay [2], in [3] and in assay [4] was “inactive” throughout.
Take `CCCCCCCCc1ccc(OCC(=O)c2nc3ccccc3s2)cc1`: the XI50 (mole fraction) in assay [5] was 0.06. Also, in [6], the negative logarithm of the IC50 (pIC50) was 5.28. The figures for the inhibition in assay [7] and in assay [9] were above 90% and 55%, respectively. In addition, the inhibition at 10 µM in [8] was 35%; in [11], 71%. Besides, in assay [10], the inhibition entry was “inactive”.
`O=C(COc1ccccc1)c1nccs1`: the IC50 result in assay [6] and in [12] was “Not Active” each time. In addition, the inhibition in assay [7] worked out at 40%; in [9], 0%; in assay [10], 26%. Moreover, the inhibition at 10 µM was 20% in assay [8] and 12% in [11].
`CCCCCCCCc1ccc(OCC(=O)c2nc(CC(=O)OCC)cs2)cc1`: the pIC50 in assay [6] is 5.30. In addition, the inhibition in assay [7] is 64%; in assay [9] it was 50%; in [10], 25%. In assay [12], the IC50 entry is “Not Active”. For the same compound, the inhibition at 10 µM in [8] was found to be 20%; in assay [11], 71%.
On to `O=C(COc1ccc(-c2ccccc2)cc1)c1nccs1`, for which the pIC50 in assay [6] is 5.55. Also, the inhibition in assay [7] was 80%; in [9], 41%; in assay [10], 26%. In addition, in assay [12], the IC50 result is recorded as “Not Active”. Besides, the inhibition at 10 µM in assay [8] turned out to be 25%; in assay [11] it was 73%.
`CCCCCCCCCCCCOCC(=O)c1nc(CC(=O)OCC)cs1`: the inhibition in assay [7] came to 49%; in assay [9], 55%. The inhibition entry in assay [13], in assay [10] and in assay [11] was “inactive” each time.
As for `CCCCCCCCCCCCOCC(=O)c1nc(C(=O)OCC)cs1`, the IC50 entry in [6] and in [12] was “Not Active” throughout. The inhibition was determined as 48% in assay [7], 48% in [9] and 21% in assay [10]. The inhibition entry in [13] was “inactive”. The compound further had an inhibition at 10 µM in assay [11] of 9%.
As for `CCCCCCCCc1ccc(OCC(=O)c2nccs2)cc1`, the XI50 (mole fraction) in [5] came out at 0.02. Also, the negative logarithm of the IC50 (pIC50) in assay [6] was 5.44. Also, the inhibition was above 90% in assay [7], 46% in [9] and 43% in assay [10]. In addition, in assay [13], the inhibition result is “inactive”. This compound came in with an inhibition at 10 µM in [11] above 90%.
In the case of `O=C(COc1ccc(F)cc1)c1nccs1`, the inhibition in assay [7] was 58%; in assay [9] it was 4%; in assay [10], 7%. For the same compound, the IC50 result in assay [12] is recorded as “Not Active”. Also, in assay [8], the inhibition at 10 µM amounted to 25%. Also, in assay [11], the inhibition result was “inactive”.
